Results taken from ChEMBL document CHEMBL4052624, “Metallo-β-lactamase inhibitors by bioisosteric replacement: Preparation, activity and binding” (Eur J Med Chem, 2017).
In brackets after ≈: the same amount, converted by molar mass. Activity calls are given as the source filed them. The calls are words filed in the database; no cut-off is given here.

Legend:
[1] = molecular target: Beta-lactamase VIM-2 (Pseudomonas aeruginosa, UniProt Q9K2N0); assay: Inhibition of Pseudomonas aeruginosa 301-5473 6His-tagged VIM-2 (V27 to E268 residues) expressed in Escherichia coli BL21 Star(DE3) pLysS using nitrocefin as substrate preincubated for 5 mins followed by substrate addition by spectrophotometric analysis
Summary of the method: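 Purified VIM-2 and GIM-1 were each used at 10 nM in 50 mM HEPES pH 7.2 with ZnCl₂ and BSA. Each enzyme was preincubated with inhibitor at 25 °C for 5 min, using sixteen concentrations in a 2-fold series. Nitrocefin was then added and the absorbance rise at 482 nm was read. Initial velocities, measured in triplicate, were fitted to log[inhibitor] vs response curves to give IC50. Line 3 is the ratio of the two IC50s.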

[2] = molecular target: Beta-lactamase VIM-2 (Pseudomonas aeruginosa) (UniProt Q9K2N0); assay: Inhibition of VIM-2 in Pseudomonas aeruginosa K34-7 assessed as potentiation of meropenem-induced antimicrobial activity by measuring meropenem MIC at 125 uM after 20 hrs (reference value: 32 to 64 mg/L)
[3] = molecular target: GIM-1 protein (Pseudomonas aeruginosa) (UniProt Q704V1); assay: Inhibition of Pseudomonas aeruginosa GIM-1 expressed in Escherichia coli SNO3 whole cells using nitrocefin as substrate at 250 uM preincubated for 20 mins followed by substrate addition measured every min up to 60 mins by spectrophotometric analysis relative to control
Chain of GIM-1 protein (Pseudomonas aeruginosa) (Q704V1 as listed by the source): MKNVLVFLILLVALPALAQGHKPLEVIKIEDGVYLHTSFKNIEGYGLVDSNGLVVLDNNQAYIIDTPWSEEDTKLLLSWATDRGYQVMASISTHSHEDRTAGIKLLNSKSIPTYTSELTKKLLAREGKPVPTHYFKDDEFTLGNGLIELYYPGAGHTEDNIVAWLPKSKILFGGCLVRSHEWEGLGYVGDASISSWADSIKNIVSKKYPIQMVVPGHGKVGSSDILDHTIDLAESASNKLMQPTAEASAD
Summary of the method: (§1)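 β-lactamase-negative E. coli SNO3 carrying blaVIM-2, blaGIM-1 or blaNDM-1 in pET26b(+). Hydrolysis of the reporter substrate followed as the initial slope over up to 60 min. Percent inhibition calculated from slopes relative to a no-inhibitor control; EDTA used as positive control.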

[4] = Inhibition of Klebsiella pneumoniae 6His-tagged NDM1 (G36 to R280 residues) expressed in Escherichia coli BL21 Star(DE3) pLysS using imipenem as substrate preincubated for 5 mins followed by substrate addition by spectrophotometric analysis
Summary of the method: (§2)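 His-tagged enzyme, TEV-cleaved, ~95% pure by SDS-PAGE. 10 nM enzyme with 16 inhibitor concentrations in a 2-fold series, in 50 mM HEPES pH 7.2 with ZnCl2 and BSA, preincubated 5 min at 25 °C. Then 100 µM substrate added: imipenem for NDM-1 read at 260 nm, nitrocefin for GIM-1 read at 482 nm. Initial rates in triplicate, fitted to a log[inhibitor] dose–response curve for IC50.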

[5] = system: Klebsiella pneumoniae; assay: Inhibition of Klebsiella pneumoniae NDM1 expressed in Escherichia coli SNO3 whole cells using imipenem as substrate at 250 uM preincubated for 20 mins followed by substrate addition measured every min up to 60 mins by spectrophotometric analysis relative to control; summary of the method: as §1
[6] = molecular target: GIM-1 protein (Pseudomonas aeruginosa, UniProt Q704V1); assay: Inhibition of Pseudomonas aeruginosa 6His-tagged GIM-1 (Q19 to D250 residues) expressed in Escherichia coli BL21 Star(DE3) pLysS using nitrocefin as substrate preincubated for 5 mins followed by substrate addition by spectrophotometric analysis; summary of the method: as §2
Chain of GIM-1 protein (Q704V1 whole entry, the tested form may be a part): as the sequence (Q704V1 as listed by the source) above

[7] = system: Klebsiella pneumoniae; assay: Growth inhibition of Klebsiella pneumoniae K66-45 after 20 hrs
[8] = system: Escherichia coli; assay: Inhibition of VIM-29 in Escherichia coli 50639799 assessed as potentiation of meropenem-induced antimicrobial activity by measuring meropenem MIC at 125 uM after 20 hrs (reference value: 8 to 32 mg/L)
[9] = system: Klebsiella pneumoniae; assay: Inhibition of NDM-1 in Klebsiella pneumoniae K66-45 assessed as potentiation of meropenem-induced antimicrobial activity by measuring meropenem MIC at 125 uM after 20 hrs (reference value: 32 to 64 mg/L)
[10] = system: Pseudomonas aeruginosa; assay: Growth inhibition of Pseudomonas aeruginosa K34-7 after 20 hrs
[11] = system: Escherichia coli; assay: Growth inhibition of Escherichia coli 50639799 after 20 hrs
[12] = molecular target: Beta-lactamase VIM-2 (Pseudomonas aeruginosa) (UniProt Q9K2N0); assay: Inhibition of Pseudomonas aeruginosa 301-5473 VIM-2 expressed in Escherichia coli SNO3 whole cells using nitrocefin as substrate at 250 uM preincubated for 20 mins followed by substrate addition measured every min up to 60 mins by spectrophotometric analysis relative to control; summary of the method: as §1
[13] = Selectivity ratio of IC50 for Pseudomonas aeruginosa 6His-tagged GIM-1 (Q19 to D250 residues) expressed in Escherichia coli BL21 Star(DE3) pLysS to IC50 for Klebsiella pneumoniae 6His-tagged NDM1 (G36 to R280 residues) expressed in Escherichia coli BL21 Star(DE3) pLysS
[14] = system: Pseudomonas aeruginosa; assay: Selectivity ratio of IC50 for Pseudomonas aeruginosa 6His-tagged GIM-1 (Q19 to D250 residues) expressed in Escherichia coli BL21 Star(DE3) pLysS to IC50 for Pseudomonas aeruginosa 301-5473 6His-tagged VIM-2 (V27 to E268 residues) expressed in Escherichia coli BL21 Star(DE3) pLysS

Row | SMILES | IC50 [1] | MIC [2] | inhibition [3] | IC50 ([4]; read-out: IC50) | inhibition [5] | IC50 ([6]; read-out: IC50) | MIC [7] | MIC [8] | MIC [9] | MIC [10] | MIC [11] | inhibition [12] | IC50 [4] | IC50 [6] | Ratio IC50 [13] | Ratio IC50 [14]
1 | O=P(O)(O)C(CS)CCCc1ccccc1 (configuration not stated) | 33.2 µM | 32 µg/mL | 46% | 7.1 µM | 45% | 28 µM | 1000 µg/mL (≈ 3840 µM) | 1 µg/mL | 32 µg/mL | 1000 µg/mL (≈ 3840 µM) | > 1000 µg/mL | 95% |  |  |  | 
2 | CCOP(=O)(OCC)C(CCCc1ccccc1)CSC(C)=O (configuration not stated) | 34 µM | 32 µg/mL | 21% |  | inactive | 26 µM | > 1000 µg/mL | 4 to 8 µg/mL | 64 µg/mL | > 1000 µg/mL | > 1000 µg/mL | 14% |  |  |  | 
3 | CC(=O)SCC(Cc1ccccc1)c1nnn[nH]1 (configuration not stated) | 67 µM |  | 55% | 81 µM | 32% | 203 µM |  |  |  |  |  | 76% |  |  |  | 
4 | CCOP(=O)(OCC)C(CCc1ccccc1)CSC(C)=O (configuration not stated) | 133 µM |  | 25% |  | inactive | 18 µM |  |  |  |  |  | 17% |  |  |  | 
5 | c1ccc(CCCC(CSC2CCCCC2)c2nnn[nH]2)cc1 (configuration not stated) | 5 µM |  | 8% | 10 µM | inactive | 36 to 162 µM |  |  |  |  |  | 73% |  |  |  | 
6 | CC(=O)SCC(CCCCc1ccccc1)P(=O)(O)O (configuration not stated) | 1.8 µM | 32 µg/mL | 50% | 2.5 µM | 37% | 20 µM | > 500 µg/mL | 2 µg/mL | 32 µg/mL | > 500 µg/mL |  | 97% |  |  |  | 
7 | CCOP(=O)(OCC)C(CO)CCc1ccccc1 (configuration not stated) | > 10 µM |  |  | > 10 µM |  | > 10 µM |  |  |  |  |  |  |  |  |  | 
8 | CC(=O)SCC(CCCc1ccccc1)P(=O)(O)O (configuration not stated) | 4.7 µM | 32 µg/mL | 37% | 6.6 µM | 38% | 26 µM | > 500 µg/mL | 1 µg/mL | 32 µg/mL | > 500 µg/mL | > 1000 µg/mL | 95% |  |  |  | 
9 | CCOP(=O)(OCC)C(CS)CCCCc1ccccc1 (configuration not stated) | 1.67 µM |  |  |  |  |  |  |  |  |  |  |  | Nd(Insoluble) | Nd(Insoluble) |  | 
10 | O=P(O)(O)C(CS)CCCCc1ccccc1 (configuration not stated) | 8.6 µM |  | 31% | 8.5 µM | 42% | 16 µM |  |  |  |  |  | 94% |  |  | 2 to 4 | 2 to 4
11 | CC(=O)SCC(CCCc1ccccc1)c1nnn[nH]1 (configuration not stated) | 42 µM |  | 20% | 144 µM |  | 162 to 163 µM |  |  |  |  |  | 77% |  |  |  | 
12 | SCC(CCCc1ccccc1)c1nnn[nH]1 (configuration not stated) | 28 µM |  | 25% | 12 µM | 16% | 68 µM |  |  |  |  |  | 67% |  |  |  | 
13 | O=P(O)(O)C(CO)CCCc1ccccc1 (configuration not stated) | 34 µM |  | 16% | 77 µM |  | > 10 µM |  |  |  |  |  | 66% |  |  |  | 
14 | CCOP(=O)(OCC)C(CO)CCCc1ccccc1 (configuration not stated) | > 10 µM |  | inactive | > 10 µM | inactive | > 10 µM |  |  |  |  |  | inactive |  |  |  | 
15 | O=P(O)(O)C(CO)CCc1ccccc1 (configuration not stated) | 27 to 35 µM |  | 23% | 59 µM | 3.75% | 99 µM |  |  |  |  |  | 61% |  |  |  | 
16 | CC(=O)SCC(CCc1ccccc1)P(=O)(O)O (configuration not stated) | 2.3 µM |  | 40% | 2.9 µM | 39% | 12 µM |  |  |  |  |  | 94% |  |  |  | 
17 | CCOP(=O)(OCC)C(CO)CCCCc1ccccc1 (configuration not stated) | > 10 µM |  | 4% | > 10 µM | 1% | 280 µM |  |  |  |  |  | inactive |  |  |  | 
18 | O=P(O)(O)C(CO)CCCCc1ccccc1 (configuration not stated) | 4.5 µM |  | 14% | 127 µM | 4% | > 10 µM |  |  |  |  |  | 88% |  |  |  | 
19 | CCOP(=O)(OCC)C(CS)CCCc1ccccc1 (configuration not stated) | 0.38 µM | 32 µg/mL | 48% | 1.8 µM | 62% | 0.31 µM | > 500 µg/mL | 8 µg/mL | 32 µg/mL | > 500 µg/mL |  | 79% |  |  |  | 
20 | CCOP(=O)(OCC)C(CCCCc1ccccc1)CSC(C)=O (configuration not stated) | 20 µM |  | 25% |  | inactive | 13 µM |  |  |  |  |  | 12% |  |  |  | 
21 | O=P(O)(O)C(CS)CCc1ccccc1 (configuration not stated) | 7.8 µM | 32 µg/mL | 37% | 5.9 µM | 42% | 23 µM | > 500 µg/mL | 4 µg/mL | 32 µg/mL | > 500 µg/mL |  | 92% |  |  | 2 to 4 | 2 to 4
